Reference: ChEMBL document CHEMBL3044548, “Phytotoxic and antimicrobial activities of catechin derivatives” (2004)
In brackets after ≈: the same amount, converted by molar mass. Blank lines part the entries; values can stand above or below the compound they belong to. Activity calls are given as the source filed them. No cut-off for these calls is given here.

Legend:
[1] = test system: Pectobacterium carotovorum; experiment: Antibacterial activity against Pectobacterium carotovorum after 24 hr by spectrophotometry; format: functional
Outline: (§1)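 Bacterial isolates grown overnight at 37 °C to OD600 0.2. 5 µL of suspension incubated with serial dilutions of derivatives (100 to 0.05 µg) from 1 mg/mL DMSO stocks, 37 °C for 24 h. OD600 read; net growth is OD after 24 h minus OD at start. Percent inhibition is (untreated − treated)/untreated × 100. Two separate replicates. DMSO-only controls.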

Trichoderma viride = experiment: Antifungal activity against Hypocrea rufa at 12.5 to 25 ug/ml after 96 hr by spectrophotometry; format: functional, organism-based
Outline: (§2)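 Spore germination assay. Spores taken from 4-week-old PDA cultures kept in the dark at 24 °C and adjusted to 1 × 10⁵ spores/mL. 100 µL of spores added to serial dilutions of derivatives in PDB, from 1 mg/mL DMSO stocks. Value is the minimum concentration inhibiting germination. DMSO-only controls.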

[2] = test system: Pectobacterium carotovorum; experiment: Bactericidal activity against Pectobacterium carotovorum at 3.1 ug/ml after 24 hr by BacLight bacterial viability fluorescence assay; format: functional, organism-based
Xanthomonas campestris [3] = experiment: Antibacterial activity against Xanthomonas campestris pv. vesicatoria after 24 hr by spectrophotometry; format: functional; outline: as §1
Pseudomonas fluorescens [4] = experiment: Antibacterial activity against Pseudomonas fluorescens after 24 hr by spectrophotometry; format: functional; outline: as §1
Pseudomonas fluorescens [5] = experiment: Bactericidal activity against Pseudomonas fluorescens at 3.1 ug/ml after 24 hr by BacLight bacterial viability fluorescence assay; format: functional, organism-based
Fusarium oxysporum [6] = experiment: Antifungal activity against Fusarium oxysporum at 12.5 to 25 ug/ml after 96 hr by spectrophotometry; format: functional, organism-based; outline: as §2
Erwinia amylovora [7] = experiment: Bactericidal activity against Erwinia amylovora at 1.6 ug/ml after 24 hr by BacLight bacterial viability fluorescence assay; format: functional, organism-based
Xanthomonas campestris [8] = experiment: Bactericidal activity against Xanthomonas euvesicatoria at 6.3 ug/ml after 24 hr by BacLight bacterial viability fluorescence assay; format: functional, organism-based
Penicillium sp. [9] = experiment: Antifungal activity against Penicillium sp. at 12.5 to 25 ug/ml after 96 hr by spectrophotometry; format: functional, organism-based; outline: as §2
Aspergillus niger [10] = experiment: Antifungal activity against Aspergillus niger at 12.5 to 25 ug/ml after 96 hr by spectrophotometry; format: functional, organism-based; outline: as §2
Trichoderma reesei = experiment: Antifungal activity against Trichoderma reesei at 12.5 to 25 ug/ml after 96 hr by spectrophotometry; format: functional, organism-based; outline: as §2
Erwinia amylovora [11] = experiment: Antibacterial activity against Erwinia amylovora after 24 hr by spectrophotometry; format: functional; outline: as §1
Ocimum basilicum = experiment: Herbicidal activity against Ocimum basilicum assessed as shoot growth inhibition at 200 ug/ml after 7 days; format: functional, organism-based
Outline: (§3)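 Ten-day-old seedlings were placed in 5 mL liquid MS basal medium and given filter-sterilized compound at 10, 50, 100 or 200 µg mL^-1. Controls received a methanol vehicle. Cultures were kept at 27 ± 2 °C, shaken at 90 rpm, under 24 µmol m^-2 s^-1 light for 7 days. Shoot and root differentiation were given as percent inhibition versus untreated control, mean ± SD, n = 5.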

Centaurea maculosa [12] = experiment: Herbicidal activity against Centaurea maculosa assessed as shoot growth inhibition at 200 ug/ml after 7 days; format: functional, organism-based; outline: as §3
Centaurea maculosa [13] = experiment: Herbicidal activity against Centaurea maculosa assessed as inhibition of root differentiation at 200 ug/ml after 7 days; format: functional, organism-based; outline: as §3
Gaillardia aristata = experiment: Herbicidal activity against Gaillardia aristata assessed as shoot growth inhibition at 200 ug/ml after 7 days; format: functional, organism-based; outline: as §3
Arabidopsis thaliana = experiment: Herbicidal activity against Arabidopsis thaliana assessed as shoot growth inhibition at 200 ug/ml after 7 days; format: functional, organism-based; outline: as §3
Solanum lycopersicum = experiment: Herbicidal activity against Solanum lycopersicum (tomato) assessed as shoot growth inhibition at 200 ug/ml after 7 days; format: functional, organism-based; outline: as §3
Fusarium oxysporum [14] = experiment: Antifungal activity against Fusarium oxysporum at 25 ug/ml after 96 hr by spectrophotometry; format: functional, organism-based; outline: as §2
Aspergillus niger [15] = experiment: Antifungal activity against Aspergillus niger at 25 ug/ml after 96 hr by spectrophotometry; format: functional, organism-based
Outline: (§4)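 Spores from 4-week-old cultures grown on PDA at 24 °C in the dark were rinsed off in sterile water and adjusted to 1 × 10⁵ spores mL^-1. Spores were incubated with serial dilutions in PDB in 96-well plates at 37 °C under humidity. Controls were DMSO vehicle and (+)-catechin.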

Penicillium sp. [16] = experiment: Antifungal activity against Penicillium sp. at 25 ug/ml after 96 hr by spectrophotometry; format: functional, organism-based; outline: as §4

MIC [1]: 12.5 µg/mL (≈ 37.8 µM) | MIC (Xanthomonas campestris [3]): 12.5 µg/mL (≈ 37.8 µM) | MIC (Pseudomonas fluorescens [4]): 12.5 µg/mL (≈ 37.8 µM) | MIC (Erwinia amylovora [11]): 12.5 µg/mL (≈ 37.8 µM)
Structure (SMILES): CC1(C)OC2Cc3c(O)cc(O)cc3OC2c2cc(O)c(O)cc21 (racemic)
growth inhibition (GI) (Ocimum basilicum): Active | Activity (Trichoderma viride): inactive | growth inhibition (GI) (Centaurea maculosa [12]): Active | Activity [2]: Active | inhibition (Centaurea maculosa [13]): Active | growth inhibition (GI) (Gaillardia aristata): Active | Activity (Pseudomonas fluorescens [5]): Active | Activity (Fusarium oxysporum [6]): inactive | Activity (Erwinia amylovora [7]): Active | growth inhibition (GI) (Arabidopsis thaliana): Active | growth inhibition (GI) (Solanum lycopersicum): Active | Activity (Xanthomonas campestris [8]): Active | Activity (Penicillium sp. [9]): inactive | Activity (Aspergillus niger [10]): inactive | Activity (Trichoderma reesei): inactive

MIC [1]: 25 µg/mL (≈ 50 µM) | MIC (Xanthomonas campestris [3]): 25 µg/mL (≈ 50 µM) | MIC (Pseudomonas fluorescens [4]): 12.5 µg/mL (≈ 25 µM) | MIC (Erwinia amylovora [11]): 25 µg/mL (≈ 50 µM)
Structure (SMILES): CC(=O)Oc1cc(OC(C)=O)c2c(c1)OC(c1ccc(OC(C)=O)c(OC(C)=O)c1)C(OC(C)=O)C2 (racemic) [(+/-)-PENTAACETYLCATECHIN]
Activity (Trichoderma viride): inactive | Activity [2]: Active | Activity (Pseudomonas fluorescens [5]): Active | Activity (Fusarium oxysporum [6]): inactive | Activity (Erwinia amylovora [7]): Active | Activity (Xanthomonas campestris [8]): Active | Activity (Penicillium sp. [9]): inactive | Activity (Aspergillus niger [10]): inactive | Activity (Trichoderma reesei): inactive

MIC [1]: 6.3 µg/mL (≈ 12.6 µM) | MIC (Xanthomonas campestris [3]): 6.3 µg/mL (≈ 12.6 µM) | MIC (Pseudomonas fluorescens [4]): 6.3 µg/mL (≈ 12.6 µM) | MIC (Erwinia amylovora [11]): 6.3 µg/mL (≈ 12.6 µM)
Structure (SMILES): CC(=O)Oc1cc(OC(C)=O)c2c(c1)O[C@H](c1ccc(OC(C)=O)c(OC(C)=O)c1)[C@@H](OC(C)=O)C2 [CATECHIN PENTAACETATE]
Activity (Fusarium oxysporum [14]): Active | Activity (Trichoderma viride): inactive | Activity [2]: Active | Activity (Pseudomonas fluorescens [5]): Active | Activity (Erwinia amylovora [7]): Active | Activity (Xanthomonas campestris [8]): Active | Activity (Penicillium sp. [9]): inactive | Activity (Aspergillus niger [10]): inactive | Activity (Trichoderma reesei): inactive

More lines, now with the values behind:

Structure (SMILES): CC1(C)O[C@H]2Cc3c(O)cc(O)cc3O[C@@H]2c2cc(O)c(O)cc21
MIC [1]: 1.6 µg/mL (≈ 4.84 µM) | Activity (Trichoderma viride): inactive | Activity [2]: Active | MIC (Xanthomonas campestris [3]): 6.3 µg/mL (≈ 19.1 µM) | MIC (Pseudomonas fluorescens [4]): 3.1 µg/mL (≈ 9.38 µM) | Activity (Pseudomonas fluorescens [5]): Active | Activity (Fusarium oxysporum [6]): inactive | Activity (Erwinia amylovora [7]): Active | Activity (Xanthomonas campestris [8]): Active | Activity (Penicillium sp. [9]): inactive | Activity (Aspergillus niger [10]): inactive | Activity (Trichoderma reesei): inactive | MIC (Erwinia amylovora [11]): 3.1 µg/mL (≈ 9.38 µM)

Structure (SMILES): COc1cc(OC)c2c(c1)OC(c1ccc(OC)c(OC)c1)C(O)C2 (racemic)
growth inhibition (GI) (Ocimum basilicum): Active | MIC [1]: 6.3 µg/mL (≈ 18.2 µM) | Activity (Trichoderma viride): inactive | growth inhibition (GI) (Centaurea maculosa [12]): Active | Activity [2]: Active | MIC (Xanthomonas campestris [3]): 12.5 µg/mL (≈ 36.1 µM) | MIC (Pseudomonas fluorescens [4]): 12.5 µg/mL (≈ 36.1 µM) | inhibition (Centaurea maculosa [13]): Active | growth inhibition (GI) (Gaillardia aristata): Active | Activity (Pseudomonas fluorescens [5]): Active | Activity (Fusarium oxysporum [6]): inactive | Activity (Erwinia amylovora [7]): Active | growth inhibition (GI) (Arabidopsis thaliana): Active | growth inhibition (GI) (Solanum lycopersicum): Active | Activity (Xanthomonas campestris [8]): Active | Activity (Penicillium sp. [9]): inactive | Activity (Aspergillus niger [10]): inactive | Activity (Trichoderma reesei): inactive | MIC (Erwinia amylovora [11]): 12.5 µg/mL (≈ 36.1 µM)

Structure (SMILES): Oc1cc(O)c2c(c1)OC(c1ccc(O)c(O)c1)C(O)C2 (racemic)
Activity (Trichoderma viride): inactive | Activity [2]: Active | Activity (Pseudomonas fluorescens [5]): Active | Activity (Fusarium oxysporum [6]): inactive | Activity (Erwinia amylovora [7]): Active | Activity (Xanthomonas campestris [8]): Active | Activity (Penicillium sp. [9]): inactive | Activity (Aspergillus niger [10]): inactive | Activity (Trichoderma reesei): inactive

Structure (SMILES): COc1cc(OC)c2c(c1)O[C@H](c1ccc(OC)c(OC)c1)[C@@H](O)C2 [CATECHIN TETRAMETHYLETHER]
MIC [1]: 6.3 µg/mL (≈ 18.2 µM) | Activity (Trichoderma viride): inactive | Activity [2]: Active | MIC (Xanthomonas campestris [3]): 25 µg/mL (≈ 72.2 µM) | MIC (Pseudomonas fluorescens [4]): 6.3 µg/mL (≈ 18.2 µM) | Activity (Aspergillus niger [15]): Active | Activity (Penicillium sp. [16]): Active | Activity (Pseudomonas fluorescens [5]): Active | Activity (Fusarium oxysporum [6]): inactive | Activity (Erwinia amylovora [7]): Active | Activity (Xanthomonas campestris [8]): Active | Activity (Trichoderma reesei): inactive | MIC (Erwinia amylovora [11]): 25 µg/mL (≈ 72.2 µM)

Structure (SMILES): Oc1cc(O)c2c(c1)O[C@H](c1ccc(O)c(O)c1)[C@@H](O)C2 [CIANIDANOL]
MIC [1]: 1.6 µg/mL (≈ 5.51 µM) | Activity (Trichoderma viride): Active | Activity [2]: Active | MIC (Xanthomonas campestris [3]): 1.6 µg/mL (≈ 5.51 µM) | MIC (Pseudomonas fluorescens [4]): 1.6 µg/mL (≈ 5.51 µM) | Activity (Pseudomonas fluorescens [5]): Active | Activity (Fusarium oxysporum [6]): Active | Activity (Erwinia amylovora [7]): Active | Activity (Xanthomonas campestris [8]): Active | Activity (Penicillium sp. [9]): Active | Activity (Aspergillus niger [10]): Active | Activity (Trichoderma reesei): Active | MIC (Erwinia amylovora [11]): 1.6 µg/mL (≈ 5.51 µM)
